We go through eleven molecules from ChEMBL document CHEMBL2429734, “Expedient Synthesis of SMAMPs via Click Chemistry” (ACS Med Chem Lett, 2013).

The test system of data set [1] is Staphylococcus aureus. Nature of the data set: Antibacterial activity against Staphylococcus aureus ATCC 27660 assessed as growth inhibition incubated for 30 mins prior to inoculation measured after 18 hrs by broth microdilution method in presence of 40% mouse serum. Format: functional. A digest of the protocol: (§1)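 Hancock-modified CLSI microbroth dilution MIC run in the presence of 40% mouse serum against S. aureus ATCC 27660 or E. coli ATCC 25922. 40% was the highest serum level used because bacterial growth was impaired at higher percentages.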
For orientation: In broth dilution the organism is exposed to a series of concentrations in liquid medium.

A short description of data set [2]: Ratio of compound HC50 to pexiganan HC50 for human RBC. The data set is classed as ADME, cell-based. The settings on record: erythrocyte.
Data set [3] can be described thus: Selectivity ratio of HC50 for human RBC to MIC for Staphylococcus aureus ATCC 27660. The data set is classed as functional.
The test system of another data set is Klebsiella pneumoniae. Nature of the data set: Antibacterial activity against Klebsiella pneumoniae ATCC 13883 assessed as growth inhibition after 18 hrs by broth microdilution method in absence of 40% mouse serum. The data set is classed as functional. The settings on record: ATCC 13883, 18 h. A digest of the protocol:
(§2)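 MIC determined by Hancock's method for cationic antimicrobial peptides, a slight modification of the CLSI microbroth dilution method, run in medium without mouse serum. Strains were S. aureus ATCC 27660, E. coli ATCC 25922, E. faecalis ATCC 29212, P. aeruginosa ATCC 10145 and K. pneumoniae ATCC 13883.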

The subject of data set [4] is Escherichia coli. Nature of the data set: Antibacterial activity against Escherichia coli ATCC 25922 assessed as growth inhibition after 18 hrs by broth microdilution method in absence of 40% mouse serum. Format: functional. The note with it: ATCC 25922, 18 h. Put shortly:
as §2

Data set [5] has as its system Escherichia coli. Nature of the data set: Antibacterial activity against Escherichia coli ATCC 25922 assessed as growth inhibition incubated for 30 mins prior to inoculation measured after 18 hrs by broth microdilution method in presence of 40% mouse serum. The data set is classed as functional. Put shortly: as §1
In data set [6] the test system is Staphylococcus aureus. Nature of the data set: Antibacterial activity against Staphylococcus aureus ATCC 27660 assessed as growth inhibition after 18 hrs by broth microdilution method in absence of 40% mouse serum. The data set is classed as functional. The settings on record: ATCC 27660, 18 h. Put shortly:
as §2

A further data set deals with Pseudomonas aeruginosa. Nature of the data set: Antibacterial activity against Pseudomonas aeruginosa ATCC 10145 assessed as growth inhibition after 18 hrs by broth microdilution method in absence of 40% mouse serum. The note with it: ATCC 10145, 18 h. The data set is classed as functional. Put shortly: as §2
A short description of data set [7]: Hemolytic activity in human RBC assessed as release of hamoglobin after 1 hr. The data set is classed as ADME, cell-based, Erythrocyte. The note with it: for HC50 at 1 h: human red blood cells. Put shortly:
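Lysis of human erythrocytes measured. HC50 was taken as the lowest concentration causing 50% lysis of the red blood cells.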

A short description of data set [8]: Selectivity ratio of HC50 for human RBC to MIC for Escherichia coli ATCC 25922. The data set is classed as functional.
In the next data set the test system is Enterococcus faecalis. Nature of the data set: Antibacterial activity against Enterococcus faecalis ATCC 29212 assessed as growth inhibition after 18 hrs by broth microdilution method in absence of 40% mouse serum. Format: functional. The note with it: ATCC 29212, 18 h. A digest of the protocol: as §2

What is called MIC is the smallest concentration in the dilution series that meets the test's criterion for growth inhibition. A word on the HC50: it is the concentration that lyses half of the red blood cells. On to `NCCCOc1ccc(-n2cc(-c3cccc(-c4cn(-c5ccc(OCCCN)c(OCCCN)c5)nn4)c3)nn2)cc1OCCCN.O=C(O)C(F)(F)F.O=C(O)C(F)(F)F.O=C(O)C(F)(F)F.O=C(O)C(F)(F)F`, for which the minimum inhibitory concentration (MIC) with Staphylococcus aureus [1] was 0.39 µg/mL; in the data set on Klebsiella pneumoniae, above 50 µg/mL; in the data set on Escherichia coli [4] it was above 50 µg/mL; in the data set with Escherichia coli [5], 6.25 µg/mL; with Staphylococcus aureus [6], 12.5 µg/mL; in the data set on Pseudomonas aeruginosa, 50 µg/mL. For the same molecule, the Ratio in [2] is listed as 10. Moreover, the Selectivity ratio in [3] was above 2500; in [8], above 160. The 50% haemolytic concentration (HC50) at 1 h in data set [7] is above 1000 µg/mL.
Take `NCCCOc1cc(OCCCN)cc(-n2cc(-c3ccc4c(ccc5cc(-c6cn(-c7cc(OCCCN)cc(OCCCN)c7)nn6)ccc54)c3)nn2)c1.O=C(O)C(F)(F)F.O=C(O)C(F)(F)F.O=C(O)C(F)(F)F.O=C(O)C(F)(F)F`: the minimum inhibitory concentration (MIC) in the data set on Staphylococcus aureus [1] was 0.39 µg/mL; in the data set on Enterococcus faecalis, 50 µg/mL; in the data set with Klebsiella pneumoniae it was above 50 µg/mL; in the data set on Escherichia coli [4], above 50 µg/mL; in the data set with Escherichia coli [5], 12.5 µg/mL; in the data set with Staphylococcus aureus [6] it was 25 µg/mL. Further, the minimal inhibitory concentration (MIC) with Pseudomonas aeruginosa came out at 25 µg/mL. The HC50 at 1 h in data set [7] worked out at 109 µg/mL.
`NCCCOc1cc(OCCCN)cc(-c2ccc3ccc(-c4cc(OCCCN)cc(OCCCN)c4)cc3c2)c1.O=C(O)C(F)(F)F.O=C(O)C(F)(F)F.O=C(O)C(F)(F)F.O=C(O)C(F)(F)F`: the MIC in the data set on Staphylococcus aureus [1] is 1.56 µg/mL; with Escherichia coli [5], 25 µg/mL. The HC50 at 1 h in data set [7] turned out to be 194 µg/mL.
As to PEXIGANAN ACETATE, the HC50 in data set [7] (erythrocyte, 1 h) is 120 µg/mL.
`NCCCOc1cccc(-n2cc(-c3cccc(-c4cn(-c5cccc(OCCCN)c5)nn4)c3)nn2)c1.O=C(O)C(F)(F)F.O=C(O)C(F)(F)F`: the minimal inhibitory concentration (MIC) in the data set with Staphylococcus aureus [1] was 12.5 µg/mL; in the data set with Enterococcus faecalis, 25 µg/mL; in the data set with Klebsiella pneumoniae, above 50 µg/mL; with Escherichia coli [4], 25 µg/mL; in the data set on Escherichia coli [5] it was 25 µg/mL; in the data set with Staphylococcus aureus [6], 50 µg/mL. The MIC in the data set with Pseudomonas aeruginosa amounted to 25 µg/mL.
Regarding `NCCCOc1cc(OCCCN)cc(-n2cc(-c3ccc4ccc(-c5cn(-c6cc(OCCCN)cc(OCCCN)c6)nn5)cc4c3)nn2)c1.O=C(O)C(F)(F)F.O=C(O)C(F)(F)F.O=C(O)C(F)(F)F.O=C(O)C(F)(F)F`, the MIC in the data set on Staphylococcus aureus [1] is 0.39 µg/mL; in the data set on Enterococcus faecalis it was 25 µg/mL; in the data set with Klebsiella pneumoniae it was 50 µg/mL; in the data set with Escherichia coli [4], above 50 µg/mL; with Escherichia coli [5] it was 6.25 µg/mL; in the data set with Staphylococcus aureus [6], 12.5 µg/mL. Also, in the data set on Pseudomonas aeruginosa, the MIC is above 50 µg/mL. The HC50 at 1 h in data set [7] was 693 µg/mL.
Consider `NCCCOc1ccc(-n2cc(-c3ccc4ccc(-c5cn(-c6cc(OCCCN)c(OCCCN)c(OCCCN)c6)nn5)cc4c3)nn2)cc1OCCCN.O=C(O)C(F)(F)F.O=C(O)C(F)(F)F.O=C(O)C(F)(F)F.O=C(O)C(F)(F)F.O=C(O)C(F)(F)F`, for which the MIC in the data set on Staphylococcus aureus [1] is 0.39 µg/mL; in the data set on Enterococcus faecalis, 25 µg/mL; in the data set on Klebsiella pneumoniae, above 50 µg/mL; in the data set on Escherichia coli [4] it was 50 µg/mL; in the data set on Escherichia coli [5] it was 25 µg/mL; in the data set on Staphylococcus aureus [6], 12.5 µg/mL. The MIC in the data set with Pseudomonas aeruginosa amounted to 50 µg/mL. Moreover, the HC50 at 1 h in data set [7] worked out at 94 µg/mL.
For `NCCCOc1cc(-n2cc(-c3ccc4ccc(-c5cn(-c6cc(OCCCN)c(OCCCN)c(OCCCN)c6)nn5)cc4c3)nn2)cc(OCCCN)c1OCCCN.O=C(O)C(F)(F)F.O=C(O)C(F)(F)F.O=C(O)C(F)(F)F.O=C(O)C(F)(F)F.O=C(O)C(F)(F)F.O=C(O)C(F)(F)F`, the MIC is 0.19 µg/mL in the data set on Staphylococcus aureus [1]; 50 µg/mL with Enterococcus faecalis; above 50 µg/mL in the data set on Klebsiella pneumoniae; 25 µg/mL with Escherichia coli [4]; 25 µg/mL in the data set with Escherichia coli [5]; 12.5 µg/mL with Staphylococcus aureus [6]. Besides, in the data set with Pseudomonas aeruginosa, the minimum inhibitory concentration (MIC) was 12.5 µg/mL. The HC50 at 1 h in data set [7] is 828 µg/mL.
`NCCCOc1cc(C#Cc2ccc3ccc(C#Cc4cc(OCCCN)cc(OCCCN)c4)cc3c2)cc(OCCCN)c1.O=C(O)C(F)(F)F.O=C(O)C(F)(F)F.O=C(O)C(F)(F)F.O=C(O)C(F)(F)F`: the MIC was found to be 3.13 µg/mL in the data set with Staphylococcus aureus [1] and 12.5 µg/mL with Escherichia coli [5]. Also, the concentration for 50% haemolysis (HC50) at 1 h in data set [7] is 3.4 µg/mL.
On to `NCCCOc1ccc(-n2cc(-c3ccc4ccc(-c5cn(-c6ccc(OCCCN)c(OCCCN)c6)nn5)cc4c3)nn2)cc1OCCCN.O=C(O)C(F)(F)F.O=C(O)C(F)(F)F.O=C(O)C(F)(F)F.O=C(O)C(F)(F)F`, for which the MIC in the data set with Staphylococcus aureus [1] is 0.19 µg/mL; in the data set with Enterococcus faecalis, 25 µg/mL; in the data set with Klebsiella pneumoniae, 50 µg/mL; in the data set on Escherichia coli [4], above 50 µg/mL; with Escherichia coli [5], 3.13 µg/mL; in the data set with Staphylococcus aureus [6], 25 µg/mL. In the data set with Pseudomonas aeruginosa, the minimum inhibitory concentration (MIC) came to 50 µg/mL. Moreover, the HC50 at 1 h in [7] stood at 81 µg/mL.
For the molecule `NCCCOc1cccc(-n2cc(-c3ccc4ccc(-c5cn(-c6cccc(OCCCN)c6)nn5)cc4c3)nn2)c1.O=C(O)C(F)(F)F.O=C(O)C(F)(F)F`, the MIC with Staphylococcus aureus [1] was 12.5 µg/mL; in the data set with Enterococcus faecalis it was 50 µg/mL; with Klebsiella pneumoniae it was above 50 µg/mL; in the data set with Escherichia coli [4], above 50 µg/mL; in the data set on Escherichia coli [5], above 50 µg/mL; with Staphylococcus aureus [6] it was above 50 µg/mL. Also, the MIC in the data set on Pseudomonas aeruginosa was above 50 µg/mL.
